Source: ChEMBL document CHEMBL1125311, “Inhibition of human leukocyte elastase. 4. Selection of a substituted cephalosporin (L-658,758) as a topical aerosol” (J Med Chem, 1992)

Test system: Cricetinae gen. sp.
Assay: Compound was evaluated in vivo for inhibition of HLE-induced hemorrhage in hamster lung at 100 microg 30 min after administration prior to HLE
Type: functional, Cricetulus griseus
Summary of the method: (§1)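 Hamster, intratracheal dosing of compound (per animal) 30 min before IT instillation of 50 μg HLE (50 units in Experimental); hemorrhage read 3 h later: lungs lavaged with saline, hemoglobin in lavage measured at 414 nm. Percent inhibition from drug-treated vs vehicle-treated hemorrhage; three animals per dose and time. Titration at 100, 30, 10, 3 μg/animal gives ED50.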

SMILES | Inhibition [%]
CO[C@H]1C(=O)N2C(C(=O)N(C)CCC(=O)O)=C(CSc3nc(=O)c(=O)[nH]n3C)CS(=O)(=O)[C@H]12 | 96
CO[C@H]1C(=O)N2C(C(=O)N3CCCC3C(=O)O)=C(CSc3nc(=O)c(=O)[nH]n3C)CS(=O)(=O)[C@H]12 (stereo not given in full) | 100
CO[C@H]1C(=O)N2C(C(=O)N3CCCC3)=C(CSc3nc(=O)c(=O)[nH]n3C)CS(=O)(=O)[C@H]12 | 95
CO[C@H]1C(=O)N2C(C(=O)N(C)CC(=O)OC(C)(C)C)=C(CSc3nnnn3CC(=O)O)CS(=O)(=O)[C@H]12 | 91
CO[C@H]1C(=O)N2C(C(=O)N(C)CC(=O)OC(C)(C)C)=C(CSc3nc(=O)c(=O)[nH]n3C)CS(=O)(=O)[C@H]12 | 98

Test system: Cricetinae gen. sp.
Assay: Compound was evaluated in vivo for inhibition of HLE-induced hemorrhage in hamster lung at 200 microg, 2 hr after administration prior to HLE
Type: functional, Cricetulus griseus
Summary of the method: (§2)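 Hamster duration protocol: 200 μg/animal given intratracheally 60, 120, 180 or 240 min before IT HLE instillation; hemorrhage scored after 3 h as hemoglobin (414 nm) in saline lung lavage, relative to vehicle-treated animals; three animals per point. T50 taken as time at which 50% inhibition is still obtained.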

SMILES | Inhibition [%]
CO[C@H]1C(=O)N2C(C(=O)N(C)CC(=O)O)=C(COC(=O)c3ccccc3)CS(=O)(=O)[C@H]12 | 58
CO[C@H]1C(=O)N2C(C(=O)N(C)CC(=O)OC(C)(C)C)=C(CSc3nc(=O)c(=O)[nH]n3C)CS(=O)(=O)[C@H]12 | 84

Test system: Cricetinae gen. sp.
Assay: Compound was evaluated in vivo for inhibition of HLE-induced hemorrhage in hamster lung at 200 microg 1 hr after administration prior to HLE
Type: functional, Cricetulus griseus
Summary of the method: as §2

SMILES | Inhibition [%]
CO[C@H]1C(=O)N2C(C(=O)N(C)CCC(=O)O)=C(CSc3nc(=O)c(=O)[nH]n3C)CS(=O)(=O)[C@H]12 | 95
CO[C@H]1C(=O)N2C(C(=O)N3CCCC3)=C(CSc3nc(=O)c(=O)[nH]n3C)CS(=O)(=O)[C@H]12 | 88
CO[C@H]1C(=O)N2C(C(=O)N(C)CC(=O)OC(C)(C)C)=C(CSc3nc(=O)c(=O)[nH]n3C)CS(=O)(=O)[C@H]12 | 89

Test system: Cricetinae gen. sp.
Assay: Compound was evaluated in vivo for inhibition of HLE-induced hemorrhage in hamster lung at 200 microg 4 hr after administration prior to HLE
Type: functional, Cricetulus griseus
Summary of the method: as §2

SMILES | Inhibition [%]
CO[C@H]1C(=O)N2C(C(=O)N(C)CCC(=O)O)=C(CSc3nc(=O)c(=O)[nH]n3C)CS(=O)(=O)[C@H]12 | -23
CO[C@H]1C(=O)N2C(C(=O)N3CCCC3)=C(CSc3nc(=O)c(=O)[nH]n3C)CS(=O)(=O)[C@H]12 | 50

Test system: Cricetinae gen. sp.
Assay: Compound was evaluated in vivo for inhibition of HLE-induced hemorrhage in hamster lung at 200 microg, 3h after administration prior to HLE
Type: functional, Cricetulus griseus
Summary of the method: as §2

SMILES | Inhibition [%]
CO[C@H]1C(=O)N2C(C(=O)N(C)CC(=O)O)=C(COC(=O)c3ccccc3)CS(=O)(=O)[C@H]12 | 38
CO[C@H]1C(=O)N2C(C(=O)N(C)CC(=O)OC(C)(C)C)=C(CSc3nc(=O)c(=O)[nH]n3C)CS(=O)(=O)[C@H]12 | 38

Test system: Cricetinae gen. sp.
Assay: Compound was evaluated in vivo for inhibition of HLE-induced hemorrhage in hamster lung at 200 microg 3h after administration prior to HLE
Type: functional, Cricetulus griseus
Summary of the method: as §2

SMILES | Inhibition [%]
CO[C@H]1C(=O)N2C(C(=O)N(C)CCC(=O)O)=C(CSc3nc(=O)c(=O)[nH]n3C)CS(=O)(=O)[C@H]12 | 46
CO[C@H]1C(=O)N2C(C(=O)N3CCCC3)=C(CSc3nc(=O)c(=O)[nH]n3C)CS(=O)(=O)[C@H]12 | 64

Test system: Cricetinae gen. sp.
Assay: Compound was evaluated in vivo for inhibition of HLE-induced hemorrhage in hamster lung at 30 ug 30 min after administration prior to HLE
Type: functional, Cricetulus griseus
Summary of the method: as §1

SMILES | Inhibition [%]
CO[C@H]1C(=O)N2C(C(=O)N(C)CCC(=O)O)=C(CSc3nc(=O)c(=O)[nH]n3C)CS(=O)(=O)[C@H]12 | 74
CO[C@H]1C(=O)N2C(C(=O)N3CCCC3C(=O)O)=C(CSc3nc(=O)c(=O)[nH]n3C)CS(=O)(=O)[C@H]12 (stereo not given in full) | 86
CO[C@H]1C(=O)N2C(C(=O)N3CCCC3)=C(CSc3nc(=O)c(=O)[nH]n3C)CS(=O)(=O)[C@H]12 | 60
CO[C@H]1C(=O)N2C(C(=O)N(C)CC(=O)OC(C)(C)C)=C(CSc3nnnn3CC(=O)O)CS(=O)(=O)[C@H]12 | 59
CO[C@H]1C(=O)N2C(C(=O)N(C)CC(=O)OC(C)(C)C)=C(CSc3nc(=O)c(=O)[nH]n3C)CS(=O)(=O)[C@H]12 | 94

Test system: Cricetinae gen. sp.
Assay: Compound was evaluated in vivo for inhibition of HLE-induced hemorrhage in hamster lung at 200 microg, 4 hr after administration prior to HLE
Type: functional, Cricetulus griseus
Summary of the method: as §2

SMILES | Inhibition [%]
CO[C@H]1C(=O)N2C(C(=O)N(C)CC(=O)O)=C(COC(=O)c3ccccc3)CS(=O)(=O)[C@H]12 | 5

Test system: Cricetinae gen. sp.
Assay: Compound was evaluated in vivo for inhibition of HLE-induced hemorrhage in hamster lung at 10 ug 30 min after administration prior to HLE
Type: functional, Cricetulus griseus
Summary of the method: as §1

SMILES | Inhibition [%]
CO[C@H]1C(=O)N2C(C(=O)N(C)CCC(=O)O)=C(CSc3nc(=O)c(=O)[nH]n3C)CS(=O)(=O)[C@H]12 | 45
CO[C@H]1C(=O)N2C(C(=O)N3CCCC3C(=O)O)=C(CSc3nc(=O)c(=O)[nH]n3C)CS(=O)(=O)[C@H]12 (stereo not given in full) | 80
CO[C@H]1C(=O)N2C(C(=O)N3CCCC3)=C(CSc3nc(=O)c(=O)[nH]n3C)CS(=O)(=O)[C@H]12 | 30
CO[C@H]1C(=O)N2C(C(=O)N(C)CC(=O)OC(C)(C)C)=C(CSc3nnnn3CC(=O)O)CS(=O)(=O)[C@H]12 | 20
CO[C@H]1C(=O)N2C(C(=O)N(C)CC(=O)OC(C)(C)C)=C(CSc3nc(=O)c(=O)[nH]n3C)CS(=O)(=O)[C@H]12 | 65

Target: T1, Neutrophil elastase (Homo sapiens, UniProt P08246)
T1 sequence (P08246 whole entry): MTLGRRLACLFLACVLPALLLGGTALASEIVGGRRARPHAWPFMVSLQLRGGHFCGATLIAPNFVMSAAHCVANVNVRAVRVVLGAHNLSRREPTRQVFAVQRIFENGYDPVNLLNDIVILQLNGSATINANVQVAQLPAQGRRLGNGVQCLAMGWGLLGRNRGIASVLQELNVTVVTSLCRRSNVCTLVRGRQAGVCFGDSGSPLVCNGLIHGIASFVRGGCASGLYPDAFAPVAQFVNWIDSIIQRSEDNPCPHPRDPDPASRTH
Assay: Inhibitory activity against Human Leukocyte Elastase

SMILES | IC50 [nM]
CO[C@H]1C(=O)N2C(C(=O)N3CCCC3)=C(CSc3nc(=O)c(=O)[nH]n3C)CS(=O)(=O)[C@H]12 | 2000

Test system: not listed separately
Assay: Half-life value of the compound.
Type: ADME
Summary of the method: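 Chemical stability: compound dissolved at 1 mg/mL in 0.5 M MOPS, pH 8.0, held at 25 °C in capped vial; aliquots quenched in 2% aqueous TFA and analysed by reverse-phase HPLC over one to two half-lives. Peak areas fit to first-order decay F(t)=A/2^(t/t1/2) to give t1/2.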

SMILES | half-life [h]
CO[C@H]1C(=O)N2C(C(=O)N3CCCC3C(=O)O)=C(CSc3nc(=O)c(=O)[nH]n3C)CS(=O)(=O)[C@H]12 (stereo not given in full) | 46
CO[C@H]1C(=O)N2C(C(=O)N3CCCC3)=C(CSc3nc(=O)c(=O)[nH]n3C)CS(=O)(=O)[C@H]12 | 20

Test system: Cricetinae gen. sp.
Assay: Compound was evaluated in vivo for inhibition of HLE-induced hemorrhage in hamster lung at 200 microg 2 hr after administration prior to HLE
Type: functional, Cricetulus griseus
Summary of the method: as §2

SMILES | Inhibition [%]
CO[C@H]1C(=O)N2C(C(=O)N(C)CCC(=O)O)=C(CSc3nc(=O)c(=O)[nH]n3C)CS(=O)(=O)[C@H]12 | 87
CO[C@H]1C(=O)N2C(C(=O)N3CCCC3)=C(CSc3nc(=O)c(=O)[nH]n3C)CS(=O)(=O)[C@H]12 | 87

Target: T1, Neutrophil elastase
Assay: In vitro inhibitory activity against human leukocyte elastase

SMILES | Ki [nM]
CO[C@H]1C(=O)N2C(C(=O)N3CCCC3C(=O)O)=C(CSc3nc(=O)c(=O)[nH]n3C)CS(=O)(=O)[C@H]12 (stereo not given in full) | 250

Target: T2, Neutrophil elastase (Homo sapiens) (UniProt P08246)
T2 sequence (whole entry): T1 sequence (P08246 whole entry)

SMILES | k obs / 1 [M⁻¹ s⁻¹]
CO[C@H]1C(=O)N2C(C(=O)N(C)CCC(=O)O)=C(CSc3nc(=O)c(=O)[nH]n3C)CS(=O)(=O)[C@H]12 | 1000
CO[C@H]1C(=O)N2C(C(=O)N3CCCC3)=C(CSc3nc(=O)c(=O)[nH]n3C)CS(=O)(=O)[C@H]12 | 13400
CO[C@H]1C(=O)N2C(C(=O)N(C)CC(=O)O)=C(COC(=O)c3ccccc3)CS(=O)(=O)[C@H]12 | 600
CO[C@H]1C(=O)N2C(C(=O)N(C)CC(=O)OC(C)(C)C)=C(CSc3nnnn3CC(=O)O)CS(=O)(=O)[C@H]12 | 20500
CO[C@H]1C(=O)N2C(C(=O)N(C)CC(=O)OC(C)(C)C)=C(CSc3nc(=O)c(=O)[nH]n3C)CS(=O)(=O)[C@H]12 | 19300

Test system: Cricetinae gen. sp.
Assay: Compound was evaluated in vivo for inhibition of HLE-induced hemorrhage in hamster lung at 30microg, 30 min after administration prior to HLE
Type: functional, Cricetulus griseus
Summary of the method: as §1

SMILES | Inhibition [%]
CO[C@H]1C(=O)N2C(C(=O)N(C)CC(=O)O)=C(COC(=O)c3ccccc3)CS(=O)(=O)[C@H]12 | 58

Test system: Cricetinae gen. sp.
Assay: Compound was evaluated in vivo for inhibition of HLE-induced hemorrhage in hamster lung at 100 microg, 30 min after administration prior to HLE
Type: functional, Cricetulus griseus
Summary of the method: as §1

SMILES | Inhibition [%]
CO[C@H]1C(=O)N2C(C(=O)N(C)CC(=O)O)=C(COC(=O)c3ccccc3)CS(=O)(=O)[C@H]12 | 87

Test system: Cricetinae gen. sp.
Assay: Inhibitory activity against Human Leukocyte Elastase by Lung Hemorrhage assay (Effective dose at 15 microg)
Type: functional, Cricetulus griseus

SMILES | ED50 [µg]
CO[C@H]1C(=O)N2C(C(=O)N3CCCC3)=C(CSc3nc(=O)c(=O)[nH]n3C)CS(=O)(=O)[C@H]12 | 30

Test system: Cricetinae gen. sp.
Assay: Inhibitory activity against Human Leukocyte Elastase by Lung Hemorrhage assay ( at 200 ug/animal)
Type: functional, Cricetulus griseus
Summary of the method: as §2

SMILES | T50 [min]
CO[C@H]1C(=O)N2C(C(=O)N3CCCC3)=C(CSc3nc(=O)c(=O)[nH]n3C)CS(=O)(=O)[C@H]12 | 240

Test system: Cricetinae gen. sp.
Assay: Inhibitory activity against Human Leukocyte Elastase by Lung Hemorrhage assay (at 30 min)
Type: functional, Cricetulus griseus
Summary of the method: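 Hamster, intratracheal: test compound 100 μg/animal given 30 min before IT instillation of HLE (50 μg; text also says 50 units). Hemorrhage read 3 h after HLE: lungs lavaged with saline, hemoglobin measured at 414 nm. Percent inhibition from hemorrhage in drug-treated vs vehicle-treated animals; mean of three animals per dose and time.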

SMILES | ED50 [µg]
CO[C@H]1C(=O)N2C(C(=O)N3CCCC3)=C(CSc3nc(=O)c(=O)[nH]n3C)CS(=O)(=O)[C@H]12 | 20

Test system: Cricetinae gen. sp.
Assay: Compound was evaluated in vivo for inhibition of HLE-induced hemorrhage in hamster lung at 3 ug 30 min after administration prior to HLE
Type: functional, Cricetulus griseus
Summary of the method: as §1

SMILES | Inhibition [%]
CO[C@H]1C(=O)N2C(C(=O)N3CCCC3C(=O)O)=C(CSc3nc(=O)c(=O)[nH]n3C)CS(=O)(=O)[C@H]12 (stereo not given in full) | 61

Test system: Cricetinae gen. sp.
Assay: Compound was evaluated in vivo for inhibition of HLE-induced hemorrhage in hamster lung at 200 microg, 1 hr after administration prior to HLE
Type: functional, Cricetulus griseus
Summary of the method: as §2

SMILES | Inhibition [%]
CO[C@H]1C(=O)N2C(C(=O)N(C)CC(=O)O)=C(COC(=O)c3ccccc3)CS(=O)(=O)[C@H]12 | 88
